# Test results from ChEMBL document CHEMBL1772984, “Inhibitor selectivity of a new class of oseltamivir analogs against viral neuraminidase over human neuraminidase enzymes” (Bioorg Med Chem, 2011).
# Calls of active or inactive are those of the source. No cut-off for these calls is given here.
# What was measured:
# [1] = target: T1, Sialidase-4 (Homo sapiens) (UniProt Q8WWR8); experiment: (§1) Inhibition of human NEU4 using 4MU-NA as substrate after 1 hr by fluorescence assay
# T1 sequence (whole entry): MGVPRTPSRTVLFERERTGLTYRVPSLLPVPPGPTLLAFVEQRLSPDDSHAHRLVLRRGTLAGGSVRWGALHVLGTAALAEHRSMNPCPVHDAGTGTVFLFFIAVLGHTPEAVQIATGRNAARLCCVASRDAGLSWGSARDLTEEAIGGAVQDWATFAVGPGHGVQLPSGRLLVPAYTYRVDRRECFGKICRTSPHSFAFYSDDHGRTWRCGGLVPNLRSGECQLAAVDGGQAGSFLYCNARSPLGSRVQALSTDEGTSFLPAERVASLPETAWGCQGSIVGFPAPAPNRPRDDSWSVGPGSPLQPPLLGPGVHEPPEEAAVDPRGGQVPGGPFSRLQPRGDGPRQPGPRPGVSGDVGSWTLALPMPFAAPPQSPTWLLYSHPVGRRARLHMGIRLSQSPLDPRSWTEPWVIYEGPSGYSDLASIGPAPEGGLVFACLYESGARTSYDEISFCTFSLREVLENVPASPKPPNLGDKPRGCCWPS
# How it was run: (§2)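 Recombinant human NEU4 was used as a GST fusion, expressed in E. coli BL21(DE3) pLysS and glutathione-agarose purified. Enzyme (0.1 mg/mL before mixing) was preincubated 30 min at 37 °C with inhibitor (eight serial-dilution concentrations, five replicates). 4MU-NA was added from a 1 mM stock in 0.1 M sodium acetate pH 4.5 for 1 h.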
# [2] = target: T2, Sialidase-3 (Homo sapiens) (UniProt Q9UQ49); experiment: (§3) Inhibition of human NEU3 using 4MU-NA as substrate after 1 hr by fluorescence assay
# T2 sequence (whole entry): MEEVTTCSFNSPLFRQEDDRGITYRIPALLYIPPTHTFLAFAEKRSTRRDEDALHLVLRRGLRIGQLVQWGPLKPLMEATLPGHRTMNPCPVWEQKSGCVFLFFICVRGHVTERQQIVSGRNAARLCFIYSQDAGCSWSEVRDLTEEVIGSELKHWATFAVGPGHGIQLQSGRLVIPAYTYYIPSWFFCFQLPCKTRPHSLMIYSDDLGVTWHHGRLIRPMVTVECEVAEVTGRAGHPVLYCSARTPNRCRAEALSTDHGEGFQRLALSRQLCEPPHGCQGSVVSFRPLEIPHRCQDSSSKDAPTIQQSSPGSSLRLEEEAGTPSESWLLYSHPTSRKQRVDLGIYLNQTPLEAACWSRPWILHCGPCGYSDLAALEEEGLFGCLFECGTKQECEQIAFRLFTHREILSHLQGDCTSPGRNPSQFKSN
# How it was run: (§4)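 Recombinant human NEU3 was used as an N-terminal MBP fusion, expressed in E. coli. Enzyme (0.1 mg/mL before mixing) was preincubated with inhibitor (eight serial-dilution concentrations, five replicates) for 30 min at 37 °C. 4MU-NA was then added from a 1 mM stock in 0.1 M sodium acetate pH 5.0 and incubated 1 h.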
# Sialidase-3 = target: T3, Sialidase-3 (Homo sapiens, UniProt Q9UQ49); experiment: as §3; how it was run: as §4
# T3 sequence (Q9UQ49 whole entry): T2 sequence (whole entry)
# Sialidase-4 = target: T4, Sialidase-4 (Homo sapiens, UniProt Q8WWR8); experiment: as §1; how it was run: as §2
# T4 sequence (Q8WWR8 whole entry): T1 sequence (whole entry)
# [3] = Inhibition of viral Neuraminidase
SMILES,inhibition [1],inhibition [2],IC50 (Sialidase-3) [µM],IC50 (Sialidase-4) [µM],Ki [3] [µM]
CCC(CC)O[C@@H]1CC(C(=O)O)=C[C@H](n2cc(CCc3ccccc3)nn2)[C@H]1NC(C)=O,inactive,inactive,,,
CC(=O)N[C@H]1[C@H]([C@H](O)[C@H](O)CO)OC(C(=O)O)=C[C@@H]1O [NEU5AC2EN],,,30,,
CCC(CC)O[C@@H]1CC(C(=O)O)C=C(n2cc(C(C)(C)O)nn2)[C@H]1NC(C)=O (some centres undefined),inactive,,,> 1000,
CCC(CC)O[C@@H]1CC(C(=O)O)=C[C@H](N)[C@H]1NC(C)=O,,,> 1000,> 1000,
CCC(CC)O[C@@H]1CC(C(=O)O)=C[C@H](n2cc(C(C)(C)O)nn2)[C@H]1NC(C)=O,inactive,inactive,> 1000,> 1000,
CCC(CC)O[C@@H]1CC(C(=O)O)=C[C@H](n2cc([C@]3(O)CC[C@H]4[C@@H]5CCc6cc(O)ccc6[C@H]5CC[C@@]43C)nn2)[C@H]1NC(C)=O,,,350,800,
CCC(CC)O[C@@H]1CC(C(=O)O)=C[C@H](n2cc(C(O)CC)nn2)[C@H]1NC(C)=O (some centres undefined),,,,,0.072
